# Data taken from ChEMBL document CHEMBL3244113, “Antimycotic imidazoles. part 4. Synthesis and antifungal activity of ketoconazole, a new potent orally active broad-spectrum antifungal agent” (1979).
# Calls of active or inactive are those of the source. No cut-off for these calls is given here.
# What was measured:
# Sporothrix schenckii [1] = assay: Antifungal activity against Sporothrix schenckii assessed as growth inhibition in sabouraud broth after 14 days; format: functional
# Summary of the method: (§1)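 Broth dilution in Sabouraud broth, with or without 10% inactivated bovine serum, incubated 14 days. Read-out: concentration (µg/mL) giving complete or marked inhibition of growth. Tested in preliminary experiments.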
# Microsporum canis [2] = assay: Antifungal activity against Microsporum canis assessed as growth inhibition in sabouraud broth after 14 days in presence of 10% inactivated bovine serum; format: functional; summary of the method: as §1
# Aspergillus fumigatus [3] = assay: Antifungal activity against Aspergillus fumigatus assessed as growth inhibition in sabouraud broth after 14 days; format: functional
# [4] = system: Staphylococcus haemolyticus; assay: Antifungal activity against Staphylococcus haemolyticus assessed as growth inhibition in sabouraud broth after 14 days; format: functional; summary of the method: as §1
# Candida albicans [5] = assay: Antifungal activity against Candida albicans assessed as growth inhibition in sabouraud broth after 14 days in presence of 10% inactivated bovine serum; format: functional; summary of the method: as §1
# Cryptococcus neoformans = assay: Antifungal activity against Cryptococcus neoformans assessed as growth inhibition in sabouraud broth after 14 days; format: functional; summary of the method: as §1
# Candida albicans [6] = assay: Antifungal activity against Candida albicans B2630 infected in ovariectomized and hysterectomized Wistar rat vaginal candidosis model at 5 mg/kg, po for 14 days by prophylactic treatment; format: functional
# Summary of the method: (§2)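 Female Wistar rats (100 g) were ovariectomized and hysterectomized under thalamonal anaesthesia. From 3 weeks later, and weekly thereafter, each received oestradiol undecanoate 100 µg in sesame oil s.c. Pseudooestrus was confirmed by vaginal smear. Rats were infected intravaginally with 8×10^5 C. albicans B 2630 cells in 0.2 mL saline. Compound in PEG 200 was given daily by gavage from the day of infection. Vaginal swab smears were taken on days 7, 11 and 14. Read-out: negative animals/total.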
# Aspergillus fumigatus [7] = assay: Antifungal activity against Aspergillus fumigatus assessed as growth inhibition in sabouraud broth after 14 days in presence of 10% inactivated bovine serum; format: functional
# Candida albicans [8] = assay: Antifungal activity against Candida albicans assessed as growth inhibition in sabouraud broth after 14 days; format: functional; summary of the method: as §1
# Coccidioides immitis = assay: Antifungal activity against Coccidioides immitis infected in mouse coccidioidomycosis model assessed as cell killing activity at 40 mg/kg, po od for 2.5 weeks relative to control; format: functional
# Candida albicans [9] = assay: Antifungal activity against Candida albicans B2630 infected in ovariectomized and hysterectomized Wistar rat vaginal candidosis model at 2.5 mg/kg, po for 14 days by prophylactic treatment; format: functional, organism-based; set-up: dose 2.5 mg/kg; summary of the method: as §2
# Candida albicans [10] = assay: Antifungal activity against Candida albicans B2630 infected in ovariectomized and hysterectomized Wistar rat vaginal candidosis model at 5 mg/kg, po for 5 days by prophylactic treatment; format: functional, organism-based; set-up: dose 5 mg/kg
# Candida albicans [11] = assay: Antifungal activity against Candida albicans B2630 infected in ovariectomized and hysterectomized Wistar rat vaginal candidosis model at 1.25 mg/kg, po for 14 days by prophylactic treatment; format: functional, organism-based; set-up: dose 1.25 mg/kg; summary of the method: as §2
# [12] = system: Trichophyton mentagrophytes; assay: Antifungal activity against Trichophyton mentagrophytes assessed as growth inhibition in sabouraud broth after 14 days; format: functional; summary of the method: as §1
# Microsporum canis [13] = assay: Antifungal activity against Microsporum canis assessed as growth inhibition in sabouraud broth after 14 days; format: functional; summary of the method: as §1
# Candida albicans [14] = assay: Antifungal activity against Candida albicans B2630 infected in guinea pig cutaneous candidosis model at 2.5 mg/kg, po for 14 days measured on day 21; format: functional, organism-based; set-up: dose 2.5 mg/kg
# Summary of the method: (§3)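 Guinea pig cutaneous candidosis. Compound dissolved in PEG 200, given by oral gavage once daily for 14 consecutive days; placebo group included. Read-out: ratio of infection-negative animals to total at day 21.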
# Trichophyton rubrum = assay: Antifungal activity against Trichophyton rubrum assessed as growth inhibition in sabouraud broth after 14 days; format: functional; summary of the method: as §1
# Candida albicans [15] = assay: Antifungal activity against Candida albicans B2630 infected in guinea pig cutaneous candidosis model at 10 mg/kg, po for 14 days measured on day 21; format: functional, organism-based; set-up: dose 10 mg/kg; summary of the method: as §3
# Candida albicans [16] = assay: Antifungal activity against Candida albicans B2630 infected in ovariectomized and hysterectomized Wistar rat vaginal candidosis model at 2.5 mg/kg, po for 11 days by prophylactic treatment; format: functional, organism-based; set-up: dose 2.5 mg/kg
# Candida tropicalis [17] = assay: Antifungal activity against Candida tropicalis assessed as growth inhibition in sabouraud broth after 14 days; format: functional; summary of the method: as §1
# Sporothrix schenckii [18] = assay: Antifungal activity against Sporothrix schenckii assessed as growth inhibition in sabouraud broth after 14 days in presence of 10% inactivated bovine serum; format: functional; summary of the method: as §1
# Streptococcus pyogenes = assay: Antifungal activity against Streptococcus pyogenes assessed as growth inhibition in sabouraud broth after 14 days; format: functional; summary of the method: as §1
# Saprolegnia = assay: Antifungal activity against Saprolegnia Sp. assessed as growth inhibition in sabouraud broth after 14 days; format: functional; summary of the method: as §1
# [19] = system: Erysipelothrix rhusiopathiae; assay: Antifungal activity against Erysipelothrix insidiosa assessed as growth inhibition in sabouraud broth after 14 days; format: functional; summary of the method: as §1
# Candida tropicalis [20] = assay: Antifungal activity against Candida tropicalis assessed as growth inhibition in sabouraud broth after 14 days in presence of 10% inactivated bovine serum; format: functional; summary of the method: as §1
# [21] = system: Trichophyton mentagrophytes; assay: Antifungal activity against Trichophyton mentagrophytes assessed as growth inhibition in sabouraud broth after 14 days in presence of 10% inactivated bovine serum; format: functional; summary of the method: as §1
# Phialophora verrucosa = assay: Antifungal activity against Phialophora verrucosa assessed as growth inhibition in sabouraud broth after 14 days; format: functional; summary of the method: as §1
# Candida albicans [22] = assay: Antifungal activity against Candida albicans B2630 infected in guinea pig cutaneous candidosis model at 0.63 mg/kg, po for 14 days measured on day 21; format: functional, organism-based; set-up: dose 0.63 mg/kg; summary of the method: as §3
Compound,GI (Sporothrix schenckii [1]) [µg/mL],GI (Microsporum canis [2]) [µg/mL],GI (Aspergillus fumigatus [3]) [µg/mL],GI [4] [µg/mL],GI (Candida albicans [5]) [µg/mL],GI (Cryptococcus neoformans) [µg/mL],GI (Aspergillus fumigatus [7]) [µg/mL],GI (Candida albicans [8]) [µg/mL],GI [12] [µg/mL],GI (Microsporum canis [13]) [µg/mL],GI (Trichophyton rubrum) [µg/mL],GI (Candida tropicalis [17]) [µg/mL],GI (Sporothrix schenckii [18]) [µg/mL],GI (Streptococcus pyogenes) [µg/mL],GI (Saprolegnia) [µg/mL],GI [19] [µg/mL],GI (Candida tropicalis [20]) [µg/mL],GI [21] [µg/mL],GI (Phialophora verrucosa) [µg/mL],further results
CC(=O)N1CCN(c2ccc(OCC3COC(Cn4ccnc4)(c4ccc(Cl)cc4Cl)O3)cc2)CC1 (racemic) [KETOCONAZOLE],1,1,100,100,1,1,10,10,0.1,10,1,1,1,10,1,10,0.1,0.1,1,Activity (Candida albicans [6]): 100%; Activity (Coccidioides immitis): >60%; Activity (Candida albicans [9]): Active; Activity (Candida albicans [10]): Active; Activity (Candida albicans [11]): Active; Activity (Candida albicans [14]): Active; Activity (Candida albicans [15]): Active; Activity (Candida albicans [16]): inactive; Activity (Candida albicans [22]): inactive
Clc1ccc(COC(Cn2ccnc2)c2ccc(Cl)cc2Cl)c(Cl)c1 (configuration not stated) [MICONAZOLE],1,10,10,10,>10,1,>10,10,0.01,1,1,1,10,0.01,10,0.01,>10,0.1,100,–
